Screening results (PubChem)
SKN-1 inh: suppressors of acrylamide-induced Pgst-4::GFP reporter in worms, primary screen, SKN-1 inhibitor project, whole organism, uHTS, GFP/RFP fluorescence ratio, strain VP596; AID 624304, 2012; C. elegans VP596 Pgst-4::GFP/RFP ratio, 24 h; hit rate 0.49% among 360,000; inhibition, % at 21.8 µM;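 active means interference check ratio from 0.5 to 1.5 plus GFP to RFP signal ratio inhibition reaching or exceeding a fixed threshold, cut at about 30% in these data, passing the limit was not always enough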
MsrA inhibitor: bovine MsrA enzyme inhibitors, primary screen, biochemical, absorbance, HTS | Methionine sulfoxide reductase A (Bos taurus) | purified bovine MsrA, absorbance read-out | inhibition, % at 15.5 µM | hit rate 0.75% among 360,000 | AID 651718, 2012; in the data active means inhibition above about 4.5%
MT1-MMP act inh: blockers of MT1-MMP proenzyme processing, primary screen, HT1080 RFP-PRO-GFP cells, GFP/RFP fluorescence | hit rate 0.061% among 360,000 | Matrix metalloproteinase-14 (Homo sapiens), P50281 | GFP/RFP ratio fluorescence, overnight; percent of plate control window, DMSO zero | GFP/RFP ratio change, % at 20 µM;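 active means GFP/RFP ratio change of at least 30% with cell ATP level not reduced by more than half and red fluorescence within 50% of control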
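Material – HT1080 RFP-PRO-GFP cells · Control set – DMSO wells and RFP-L50D-GFP cells · Incubation – overnight cell settling, then overnight compound exposure, 37 °C, 5% CO2 · Compound dosing – single-point 20 µM compound, 1% DMSO · Read-out – GFP/RFP fluorescence ratio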
DAGLB inh: DAGLB lipase inhibitors, primary screen, biochemical, fluorescence, HTS. AID 504411, 2011. Diacylglycerol lipase-beta (Homo sapiens), Q8NCG7. hit rate 0.059% among 340,000. inhibition, % at 5.17 µM. HEK293T DAGLB membrane lysate, EnzChek fluorogenic substrate; in the data active means inhibition above about 34%
MIN6 prolif: inducers of MIN6 beta-cell proliferation, primary screen, ATP luminescence, uHTS; hit rate 0.29% among 330,000; MIN6 cells proliferation, ATPlite luminescence, 48 h; cells starved in 0.2% serum; 100% = growth in 10% serum; proliferation, % at 10 µM;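 active means compounds whose signal lies at least 3.5 SD above the mean of all wells on their plate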
bovine MsrA act: bovine MsrA enzyme activators, primary screen, biochemical, absorbance, HTS. Methionine sulfoxide reductase A (Bos taurus). purified bovine MsrA, absorbance read-out. activation, % at 10.6 µM. hit rate 0.3% among 360,000. AID 602163, 2012; in the data active means activation above about 7.5%
DAGLB inh conf: DAGLB lipase inhibitors, retest, confirmation, biochemical, fluorescence, HEK293T membranes. shares compounds with DAGLB inh. HEK293T DAGLB membrane lysate, EnzChek fluorogenic substrate. inhibition, % at 5.17 µM. hit rate 73% among 190;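 active means mean inhibition over triplicate wells above a set limit taken from the primary lipase screen, cut at about 34% in these data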
MsrA activ conf: bovine MsrA activators, retest, confirmation, biochemical, absorbance, HTS; shares compounds with bovine MsrA act; AID 602270, 2012; purified bovine MsrA, absorbance read-out; activation, % at 10.6 µM; hit rate 12% among 1,000; in the data active means activation above about 4%;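 further: enzyme coupled to thioredoxin and thioredoxin reductase with NADPH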
MT1-MMP conf: MT1-MMP activation inhibitors, hit retest, confirmation, single concentration, fluorescence, HT1080 RFP-PRO-GFP cells. shares compounds with MT1-MMP act inh. GFP and RFP fluorescence ratio, overnight. inhibition, % at 20 µM. AID 652235, 2013. hit rate 10% among 200;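 active means inhibition of at least 50% in the primary cell screen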
Large screens that a line does not name were inactive (follow-up assays come after a bar, where shown). Only some compounds are listed: those with a hit (about 1.8% of all), similar ones and a draw of the others.

CCOC(=O)C1CCN(c2cc3c(cc2NC(=O)c2ccccc2F)n(C)c(=O)n3C)CC1	none
N#C/C(N=Nc1ccccc1O)=N\Nc1ccccc1O	DAGLB inh 41.2 | DAGLB inh conf 82.7
Nc1cc(=O)[nH]c(SCC(=O)Nc2ccc3c(c2)CCC3)n1	none
O=[N+]([O-])c1cc([N+](=O)[O-])c2oc(-c3ccccc3)c(Br)c2c1O	DAGLB inh 36.9 (no result: MsrA inhibitor, MIN6 prolif) | DAGLB inh conf 37.2
CN(c1ccccc1)c1ccc(/C=C(/CCC(=O)O)c2nc3ccccc3s2)cc1[N+](=O)[O-]	DAGLB inh 35.1 (no result: MIN6 prolif) | DAGLB inh conf 49.6
Nc1ccc2ccccc2c1N=Nc1ccccc1	DAGLB inh 36.2 (no result: MIN6 prolif) | DAGLB inh conf 43.3
O=[N+]([O-])c1ccc(/C=N/Nc2ccc3ccccc3c2)o1	DAGLB inh 47.7 | DAGLB inh conf 63.4
O=C(NN1C(=O)/C(=C/c2ccc(O)c([N+](=O)[O-])c2)SC1=S)c1ccccc1Cl	DAGLB inh 44.8 | DAGLB inh conf 41.8
O=S(=O)(O)c1cccc(N=Nc2c(O)ccc3ccccc23)c1	DAGLB inh 37.1 | DAGLB inh conf 36.7
Nc1ccc(N=Nc2ccccc2)c2cccnc12	DAGLB inh 37.1 | DAGLB inh conf 42.2
O=C(O)c1sccc1Oc1ccc(NS(=O)(=O)c2cccc(F)c2)cc1	none
Nc1n[nH]c(N)c1N=Nc1cccc(F)c1	none
COc1ccc(CNC(=O)[C@@H](Cc2ccccc2)NC(=O)[C@H]2O[C@@H](n3ccc(=O)[nH]c3=O)[C@H](O)[C@@H]2O)cc1	none (no result: SKN-1 inh, MT1-MMP act inh, DAGLB inh, MIN6 prolif, bovine MsrA act)
CC1CCN(C(=O)c2[nH]cnc2C(=O)Nc2ccccc2F)CC1	none (no result: MIN6 prolif)
Cc1ccc(Nc2nnc(SCc3nc4ccccc4c(=O)[nH]3)s2)cc1	DAGLB inh 59.7 | DAGLB inh conf 50.4
Nc1ccc2c(c1)C/C(=C/c1ccco1)C2=O	none
N#CC(C#N)=NNc1ccc([N+](=O)[O-])cc1	SKN-1 inh 90.2, MT1-MMP act inh 32.5, DAGLB inh 39.2 | DAGLB inh conf 58.4 | MT1-MMP conf inactive
Cc1ccc(C2C(/C=C3/SC(=S)NC3=O)=C(c3cccs3)Oc3ccccc32)cc1 (stereo not drawn)	DAGLB inh 39.5 | DAGLB inh conf 44.3
CCn1nc([N+](=O)[O-])c(C(C#N)c2nc3cc(C(F)(F)F)ccc3s2)c(Cl)c1=O (stereo not drawn)	DAGLB inh 60.1 | DAGLB inh conf 106.1
COc1ccc(N(CC(=O)NCc2ccco2)S(C)(=O)=O)cc1	DAGLB inh 64.9 | DAGLB inh conf inactive
O=C1C(Nc2ccc(O)cc2)=C/C(=N/S(=O)(=O)c2cccs2)c2ccccc21	MsrA inhibitor 48.6, DAGLB inh 37.3, bovine MsrA act 9.9 (no result: MIN6 prolif) | DAGLB inh conf 43.7 | MsrA activ conf 7.9
Cc1ccnc(NC(=O)C(C)N2C(=O)c3ccccc3S2(=O)=O)c1 (stereo not drawn)	none
Cc1onc(-c2ccccc2Cl)c1C(=O)NCC(=O)O	none
